Experimental findings from ChEMBL document CHEMBL3739259, “Defining Key Structural Determinants for the Pro-osteogenic Activity of Flavonoids” (J Nat Prod, 2015) are described below.

Series [1] in a line: Cytotoxicity against human MSC assessed as cell viability at 10 uM after 24 hrs measured on day 1 by alamar blue assay (reference value: […] +/- 1%). Conditions: MSC cells, read-out: Activity.
A short description of series [2]: Cytotoxicity against human MSC assessed as cell viability at 1 uM treated for 3 days measured on day 4 by alamar blue assay (reference value: 100 +/- 1%). Conditions: MSC cells, read-out: Activity.
Series [3] can be described thus: Cytotoxicity against human MSC assessed as decrease in cell number at 10 uM after 9 days by methylene blue staining based microscopy relative to control. Conditions: 216 h. In outline:
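Passage-3 bone-marrow hMSCs, high density in Os.D medium, dosed with 1, 5 or 10 μM compound (0.1% v/v DMSO final) on days 0, 3 and 6 with medium changes. Cell number measured on day 9 by methylene blue proliferation assay. Expressed as % of untreated control; three independent triplicate experiments, mean ± SEM, one-way ANOVA versus vehicle.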

The nature of series [4]: Induction of osteogenic differentiation in human MSC assessed as increase in ALP activity at 5 uM using p-NPP as substrate after 9 days by colorimetric method relative to control. It counts as functional. In outline: (§1)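 ALP read on day 9 in passage-3 bone-marrow hMSCs cultured at high density in Os.D medium. Compound (1, 5 or 10 μM, 0.1% v/v DMSO final) was re-applied on days 0, 3 and 6. Colorimetric p-nitrophenyl phosphate method, normalised to time and cell number (pNP/min/20,000 cells). Expressed as % of untreated control; three independent triplicate experiments; one-way ANOVA versus vehicle.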

A short description of series [5]: Cytotoxicity against human MSC assessed as cell viability at 1 uM measured on day 1 by alamar blue assay (reference value: […] +/- 1%). To be noted: MSC cells, read-out: Activity.
The nature of series [6]: Cytotoxicity against human MSC assessed as cell viability at 1 uM treated for 6 days measured on day 7 by alamar blue assay (reference value: 98%). Conditions: MSC cells, read-out: Activity.
Series [7] is described as follows: Cytotoxicity against human MSC assessed as cell viability at 5 uM after 24 hrs measured on day 1 by alamar blue assay (reference value: […] +/- 1%). To be noted: MSC cells, read-out: Activity.
The nature of series [8]: Cytotoxicity against human MSC assessed as cell viability at 5 uM treated for 3 days measured on day 4 by alamar blue assay (reference value: 100 +/- 1%). To be noted: MSC cells, read-out: Activity.
The subject of a further series is MSC. Kind of series: Induction of osteogenic differentiation in human MSC assessed as increase in ALP activity using p-NPP as substrate after 9 days by colorimetric method. It counts as functional. In outline: as §1
A short description of series [9]: Cytotoxicity against human MSC assessed as cell viability at 5 uM treated for 6 days measured on day 7 by alamar blue assay (reference value: 98%). Conditions: MSC cells, read-out: Activity.
Series [10] can be described thus: Induction of osteogenic differentiation in human MSC assessed as increase in ALP activity at 1 uM using p-NPP as substrate after 9 days by colorimetric method relative to control. In kind it is functional. In outline:
as §1

A short description of series [11]: Induction of matrix mineralization in human MSC assessed as increase in calcium deposition across cell monolayer at 10 uM after 20 days by Alizarin red S staining based microscopy relative to control. In kind it is functional.
Series [12] in a line: Cytotoxicity against human MSC assessed as cell viability at 10 uM treated for 6 days measured on day 7 by alamar blue assay (reference value: 98%). Conditions: MSC cells, read-out: Activity.
The nature of series [13]: Cytotoxicity against human MSC assessed as cell viability at 10 uM treated for 3 days measured on day 4 by alamar blue assay (reference value: 100 +/- 1%). To be noted: MSC cells, read-out: Activity.
Series [14] is described as follows: Induction of osteogenic differentiation in human MSC assessed as increase in ALP activity at 10 uM using p-NPP as substrate after 9 days by colorimetric method relative to control. In kind it is functional. Put shortly:
as §1

SMILES strings stand for the structures.

On to `COc1ccc(-c2oc3cc(O)cc(O)c3c(=O)c2O)cc1` [KAEMPFERIDE], for which the viability at 24 h, 10 µM in series [1] is 111%. The viability at 72 h, 1 µM in [2] is 95%. The Activity entry in series [3] is “Non-toxic”; in [4], 237%; in the series on MSC, “Dose-dependent effect”; in series [10] it was 143%; in [14], 281%. Also, the viability at 1 day, 1 µM in [5] came to 112%. In addition, the viability at 144 h, 1 µM in series [6] turned out to be 97%. Besides, the viability at 24 h, 5 µM in series [7] is 112%. In [8], the viability at 72 h, 5 µM was 95%. The viability at 144 h, 5 µM in series [9] came out at 98%. Also, the “fold change (FC)” value in series [11] stood at 3.17. Also, the viability at 144 h, 10 µM in series [12] was 99%. Moreover, in [13], the viability at 72 h, 10 µM is 95%.
